Measured values taken from ChEMBL document CHEMBL5032510, “Identification of Novel Fused Heteroaromatics-Based MALT1 Inhibitors by High-Throughput Screening to Treat B Cell Lymphoma” (J Med Chem, 2021).
Activity calls are given as the source filed them. The rule behind the calls is not given here.

Assays:
[1] = target: T1, Mucosa-associated lymphoid tissue lymphoma translocation protein 1 (Homo sapiens, UniProt Q9UDY8); assay: Inhibition of N-terminal his-tagged GCN4 leucine zipper fused human MALT1 […] expressed in Escherichia coli using Ac-LVSR-AMC as substrate by HTS assay
T1 sequence (Q9UDY8 whole entry): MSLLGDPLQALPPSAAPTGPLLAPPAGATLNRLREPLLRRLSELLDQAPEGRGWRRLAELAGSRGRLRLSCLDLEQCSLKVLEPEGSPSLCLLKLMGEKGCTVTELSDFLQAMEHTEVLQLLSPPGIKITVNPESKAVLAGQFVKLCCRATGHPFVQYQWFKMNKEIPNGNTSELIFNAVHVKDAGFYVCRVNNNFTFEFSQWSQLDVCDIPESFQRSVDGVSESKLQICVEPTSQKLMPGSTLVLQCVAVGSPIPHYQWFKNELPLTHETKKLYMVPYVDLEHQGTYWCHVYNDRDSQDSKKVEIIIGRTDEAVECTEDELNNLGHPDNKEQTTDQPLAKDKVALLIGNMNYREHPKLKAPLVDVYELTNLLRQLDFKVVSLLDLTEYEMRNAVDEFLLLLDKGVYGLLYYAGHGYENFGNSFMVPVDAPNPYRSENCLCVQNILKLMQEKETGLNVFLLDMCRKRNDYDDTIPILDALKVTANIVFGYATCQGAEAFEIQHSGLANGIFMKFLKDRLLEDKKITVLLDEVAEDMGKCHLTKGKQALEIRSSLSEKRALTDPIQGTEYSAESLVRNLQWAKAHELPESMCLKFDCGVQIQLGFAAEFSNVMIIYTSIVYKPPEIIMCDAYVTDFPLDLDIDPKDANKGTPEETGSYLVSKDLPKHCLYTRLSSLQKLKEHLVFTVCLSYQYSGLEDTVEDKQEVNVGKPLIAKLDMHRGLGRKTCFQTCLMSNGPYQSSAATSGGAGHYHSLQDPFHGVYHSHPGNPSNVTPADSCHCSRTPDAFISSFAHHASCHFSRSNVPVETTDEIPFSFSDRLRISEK

OCI-Ly1 = assay: Antiproliferative activity against human OCI-Ly1 cells assessed as inhibition of cell growth incubated for 72 hrs by Celltiter-Glo luminescent assay; type: functional
Summary of the method: (§1)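 Exponentially growing cells were seeded at 1 × 10⁴ per 100 μL. HBL-1 and TMD8 were kept in RPMI with 10% FBS, 2 mM glutamine and 10 mM HEPES; OCI-LY1 in Iscove's medium with 20% FBS; all at 37 °C and 5% CO2. Cells were exposed to DMSO or 2-fold serial dilutions from 100 μM for 72 h, in triplicate on one plate. CellTiter-Glo luminescence was read after 1 h. Growth inhibition was calculated against control, accounting for initial cell number, and GI50 was fitted.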

TMD8 = assay: Antiproliferative activity against human TMD8 cells assessed as inhibition of cell growth incubated for 72 hrs by Celltiter-Glo luminescent assay; type: functional; summary of the method: as §1
[2] = Antiproliferative activity against human HBL1 cells assessed as inhibition of cell growth incubated for 72 hrs by Celltiter-Glo luminescent assay; type: functional; summary of the method: as §1

Compound	IC50 [1] [µM]	GI50 (OCI-Ly1) [µM]	GI50 (TMD8) [µM]	GI50 [2] [µM]	Activity (OCI-Ly1)
O=C(Nc1cc(Cl)cc(Cl)c1)c1sc(=S)n2c1[nH]c(=O)c1ccc(Cl)cc12	7.4				
Cc1ccc(S(=O)(=O)C2=C(O)C(=O)N(Cc3ccc(F)cc3)C2c2ccc(C(C)C)cc2)cc1 (stereo not drawn)	13				
Cc1ccccc1NC(=O)c1sc(=S)n2c1[nH]c(=O)c1ccc(Cl)cc12	11				
COc1ccc(OC)c(NC(=O)c2sc(=S)n3c2[nH]c(=O)c2ccc(F)cc23)c1	17				
COc1ccc(NC(=O)c2sc(=S)n3c2[nH]c(=O)c2ccccc23)cc1	> 25				
COc1cccc(CNC(=O)c2sc(=S)n3c2[nH]c(=O)c2cc(Br)ccc23)c1	12.8	16.1	16.1	16.1	
CCc1ccccc1NC(=O)c1sc(=S)n2c1[nH]c(=O)c1ccccc12	14.7				
Cc1ccccc1C1CCN(c2ccc(NC(=O)c3ccc(Cl)cc3)c(C(=O)O)c2)C1 (stereo not drawn)	12				
O=C(Nc1cccc(F)c1)c1sc(=S)n2c1[nH]c(=O)c1cc(Br)ccc12	16.1	17.1	17.1	17.1	
COC(=O)c1ccc2c(=O)[nH]c3c(C(=O)Nc4ccccc4C)sc(=S)n3c2c1	14.5	15	15	13.1	
COc1ccc(OC)c(NC(=O)c2sc(=S)n3c2[nH]c(=O)c2cc(F)c(F)cc23)c1	11.6				
CCc1ccccc1NC(=O)c1sc(=S)n2c1[nH]c(=O)c1cc(C)ccc12	18.5	31.3	31.3	31.3	
Cc1ccc(NC(=O)c2sc(=S)n3c2[nH]c(=O)c2cc(C)ccc23)c(C)c1	7.16		15.6	20.4	inactive
O=C(Nc1ccc(Cl)cc1)c1sc(=S)n2c1[nH]c(=O)c1ccccc12	> 25				
COc1ccc(OC)c(NC(=O)c2sc(=S)n3c2[nH]c(=O)c2ccc(Br)cc23)c1	18.8				
COc1ccc(OC)c(NC(=O)c2sc(=S)n3c2[nH]c(=O)c2ccccc23)c1	> 25				

Compound	IC50 [1] [µM]	GI50 (OCI-Ly1) [µM]	GI50 (TMD8) [µM]	GI50 [2] [µM]	Activity (OCI-Ly1)
COC(=O)c1ccc2c(=O)[nH]c3c(C(=O)Nc4ccc(F)cc4F)sc(=S)n3c2c1	12.2	21.6	28.2	14.2	
Cc1ccc(NC(=O)Nc2ccc3nc(N4CCN(C)CC4)cc(C)c3c2)cc1Cl	16.6	11.2	5.56	5.56	
COc1ccc(OC)c(NC(=O)c2sc(=S)n3c2[nH]c(=O)c2ccc(OC)cc23)c1	> 25				
COc1ccc(OC)c(NC(=O)c2sc(=S)n3c2[nH]c(=O)c2cc(OC)c(OC)cc23)c1	> 25				
CC(C)c1ccc(S(=O)(=O)Nc2ccc(N3CCC(Cc4ccccc4)CC3)cc2C(=O)O)cc1	12.3				
O=C(Nc1ccc(Cl)c(Cl)c1)c1sc(=S)n2c1[nH]c(=O)c1ccccc12	> 25				
CCc1ccc(NC(=O)c2sc(=S)n3c2[nH]c(=O)c2ccccc23)cc1	> 25				
O=C(Nc1ccccc1)c1sc(=S)n2c1[nH]c(=O)c1ccccc12	> 25				
COc1ccc(OC)c(NC(=O)c2sc(=S)n3c2[nH]c(=O)c2cc(OC)ccc23)c1	> 25				
COc1cccc(CNC(=O)c2sc(=S)n3c2[nH]c(=O)c2cc(Cl)ccc23)c1	12.8		21.6	28.2	
Cc1ccc2c(c1)c(=O)[nH]c1c(C(=O)Nc3ccccc3C)sc(=S)n12	21.1		24.7	24.7	
COc1ccccc1NC(=O)c1sc(=S)n2c1[nH]c(=O)c1ccc(Br)cc12	7.7				
COc1cccc(NC(=O)c2sc(=S)n3c2[nH]c(=O)c2ccccc23)c1	> 25				
O=C(Nc1ccccc1Cl)c1sc(=S)n2c1[nH]c(=O)c1ccccc12	20.4				
COC(=O)c1ccc2c(=O)[nH]c3c(C(=O)Nc4ccc(Cl)c(Cl)c4)sc(=S)n3c2c1	6.9				
COc1ccccc1NC(=O)c1sc(=S)n2c1[nH]c(=O)c1ccccc12	> 25				

Further molecules by falling IC50 [1], results first:

IC50 [1] [µM]	GI50 (OCI-Ly1) [µM]	Compound	GI50 (TMD8) [µM]	GI50 [2] [µM]	Activity (OCI-Ly1)
6.9	12.9	COc1ccc(OC)c(NC(=O)c2sc(=S)n3c2[nH]c(=O)c2cc(Br)ccc23)c1	11	11.7	
6.7	21	O=C(Nc1ccc([N+](=O)[O-])cc1)c1sc(=S)n2c1[nH]c(=O)c1ccccc12	4	14.3	
6.4	34	COC(=O)c1ccc2c(=O)[nH]c3c(C(=O)Nc4ccc(-c5ccccc5)cc4)sc(=S)n3c2c1	23	16	
6		COc1ccccc1CNC(=O)c1sc(=S)n2c1[nH]c(=O)c1cc(Cl)ccc12	40	40	inactive
5.5	11.8	COc1ccc(OC)c(NC(=O)c2sc(=S)n(-c3cccc(C#N)c3)c2NC(=O)CCl)c1	1.6	1.7	
5.3	13.4	COC(=O)c1ccc2c(=O)[nH]c3c(C(=O)Nc4cc(OC)ccc4OC)sc(=S)n3c2c1	7	6.7	
5.2	20.7	COc1ccc(OC)c(NC(=O)c2sc(=S)n3c2[nH]c(=O)c2ccc(Cl)cc23)c1	8.4	8.2	
5.2		CCc1ccccc1NC(=O)c1sc(=S)n2c1[nH]c(=O)c1cc(F)c(F)cc12			
5.1		CCc1ccccc1NC(=O)c1sc(=S)n2c1[nH]c(=O)c1ccc(Cl)cc12			
4.4		CCc1ccccc1NC(=O)c1sc(=S)n2c1[nH]c(=O)c1cc(Br)ccc12			
4.4		O=C(Nc1cccc(Cl)c1[N+](=O)[O-])c1sc(=S)n2c1[nH]c(=O)c1ccc(Cl)cc12			
4.3		COC(=O)c1ccc2c(=O)[nH]c3c(C(=O)Nc4ccc([N+](=O)[O-])cc4)sc(=S)n3c2c1			
4.1		O=C(NCc1cccs1)c1sc(=S)n2c1[nH]c(=O)c1cc(Br)ccc12	22	13	inactive
3.6	48	Cc1ccc(Cl)cc1NC(=O)c1sc(=S)n2c1[nH]c(=O)c1cc3c(cc12)OCO3	12	32	
3.3	20.2	O=C(Nc1cc(Cl)cc(Cl)c1)c1sc(=S)n2c1[nH]c(=O)c1cc(Br)ccc12	3.9	18.4	
3.2	13.3	COc1ccc(OC)c(NC(=O)c2sc(=S)n(-c3cccc(C(F)(F)F)c3)c2NC(=O)CCl)c1	1.3	2.2	
3.2		CCc1ccccc1NC(=O)c1sc(=S)n2c1[nH]c(=O)c1ccc(C(=O)OC)cc12			
3		COC(=O)c1ccc2c(=O)[nH]c3c(C(=O)Nc4cccc(Cl)c4[N+](=O)[O-])sc(=S)n3c2c1			
2.6		O=C(Nc1ccc([N+](=O)[O-])cc1)c1sc(=S)n2c1[nH]c(=O)c1ccc(Cl)cc12			
2.5		COC(=O)c1ccc2c(=O)[nH]c3c(C(=O)Nc4cc(Cl)cc(Cl)c4)sc(=S)n3c2c1			
2.3	30	O=C(NCc1ccccc1Cl)c1sc(=S)n2c1[nH]c(=O)c1cc(Br)ccc12	15	19	
2.2	10	O=C(Nc1cc(Cl)cc(Cl)c1)c1sc(=S)n2c1[nH]c(=O)c1ccccc12	3.7	8	
